# From ChEMBL document CHEMBL1155530, “Identification of aryl 2-aminoimidazoles as biofilm inhibitors in Gram-negative bacteria” (Bioorg Med Chem Lett, 2010)
# Calls of active or inactive are those of the source. No cut-off for these calls is given here.
# Assays:
# [1] = system: Escherichia coli; assay: Inhibition of Escherichia coli biofilm formation after 24 hrs by crystal violet reporter assay; format: functional, organism-based
# Outline: (§1)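 Biofilm formation measured by crystal violet reporter assay. Each compound was first screened at 100 µM. Compounds giving >95% inhibition then went to dose-response studies to derive IC50. Values are means of three or more experiments.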
# [2] = system: Pseudomonas aeruginosa; assay: Inhibition of Pseudomonas aeruginosa PA14 biofilm formation after 24 hrs by crystal violet reporter assay; format: functional, organism-based; conditions: PA14, 24 h; outline: as §1
# [3] = system: Escherichia coli; assay: Dispersion of Escherichia coli established biofilm at 50 uM after 24 hrs by crystal violet reporter assay; format: functional
# [4] = system: Pseudomonas aeruginosa; assay: Dispersion of Pseudomonas aeruginosa PA14 established biofilm at 100 uM after 24 hrs by crystal violet reporter assay; format: functional, organism-based
# [5] = system: Escherichia coli; assay: Toxicity in Escherichia coli assessed as inhibition of planktonic growth at IC50 concentration measured up to 24 hrs; format: organism-based; conditions: in vivo
# [6] = system: Acinetobacter baumannii; assay: Inhibition of Acinetobacter baumannii biofilm formation after 24 hrs by crystal violet reporter assay; format: functional, organism-based; outline: as §1
# [7] = system: Acinetobacter baumannii; assay: Dispersion of Acinetobacter baumannii established biofilm at 100 uM after 24 hrs by crystal violet reporter assay; format: functional
# [8] = system: Escherichia coli; assay: Inhibition of Escherichia coli biofilm formation at 100 uM after 24 hrs by crystal violet reporter assay; format: functional; outline: as §1
# [9] = system: Pseudomonas aeruginosa; assay: Inhibition of Pseudomonas aeruginosa PA14 biofilm formation at 100 uM after 24 hrs by crystal violet reporter assay; format: functional; conditions: PA14, 24 h; outline: as §1
# [10] = system: Acinetobacter baumannii; assay: Inhibition of Acinetobacter baumannii biofilm formation at 100 uM after 24 hrs by crystal violet reporter assay; format: functional; outline: as §1
SMILES,IC50 [1] [µM],Activity [4],also measured
Cl.Nc1ncc(-c2ccc(NC(=O)c3cc(F)cc(F)c3)cc2)[nH]1,5.2,inactive,IC50 [2]: 27.6 µM; Activity [3]: 51%; Activity [5]: Non-toxic
CCCCCCCCCC(=O)Nc1ccccc1-c1cnc(N)[nH]1.Cl,,inactive,IC50 [6]: 43 µM; Activity [7]: 40%
CCCCCc1ccc(C(=O)Nc2ccc(-c3cnc(N)[nH]3)cc2)cc1,39.4,inactive,
Nc1ncc(-c2cccc(NC(=O)C34CC5CC(CC(C5)C3)C4)c2)[nH]1,43.4,inactive,
CCCCCc1ccc(C(=O)Nc2cccc(-c3cnc(N)[nH]3)c2)cc1,16.5,inactive,
CCCCCCC(=O)Nc1ccc(-c2cnc(N)[nH]2)cc1,,inactive,IC50 [2]: 16.8 µM
Nc1ncc(-c2cccc(NC(=O)c3cc(F)cc(F)c3)c2)[nH]1,,inactive,inhibition at 100 µM [8]: 64%; inhibition at 100 µM [9]: < 5%
Cl.Nc1ncc(-c2ccc(NC(=O)/C=C/c3ccccc3)cc2)[nH]1,16.3,inactive,Activity [3]: 67%
CCCCCCC(=O)Nc1cccc(-c2cnc(N)[nH]2)c1,,inactive,IC50 [2]: 39.4 µM
Nc1ncc(-c2ccc(-n3cc(-c4cc(F)cc(F)c4)nn3)cc2)[nH]1,,,inhibition at 100 µM [8]: 35%; inhibition at 100 µM [9]: < 5%; inhibition at 100 µM [10]: 21%
Nc1ncc(-c2cccc(NC(=O)CCC3CCCC3)c2)[nH]1,47,inactive,
Nc1ncc(-c2ccccc2NC(=O)c2cc(F)cc(F)c2)[nH]1,,inactive,inhibition at 100 µM [8]: < 5%; inhibition at 100 µM [9]: < 5%
